According to ChEMBL document CHEMBL1134386, “Cardioselective K(ATP) channel blockers derived from a new series of m-anisamidoethylbenzenesulfonylthioureas” (J Med Chem, 2001):

Key:
Format in all cases: functional, cell-based
[1] = biological target: T1, Sulfonylurea receptor 1, Kir6.2 (Homo sapiens) (UniProt Q14654+Q09428); assay: Antiarrhythmic effect in hSUR1/hKir6.2 (pancreatic KATP channel) transfected in CHO cells at a dose of 0.1 uM; conditions: at 0.1 µM
How it was run: (§1)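 CHO cells stably expressing SUR1/Kir6.2, seeded the day before and washed three times in PBS. Loaded with voltage dye DiBAC4(3), added as a 10 µM solution, with diazoxide, added as a 400 µM solution, both in PBS; 30 min at 37 °C. Compound added after 4 min of baseline. Fluorescence read with 488 nm excitation every 20 s for 20 min. Mean of at least four experiments.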

[2] = biological target: T1, Sulfonylurea receptor 1, Kir6.2 (Homo sapiens); assay: Antiarrhythmic effect in hSUR1/hKir6.2 (pancreatic KATP channel) transfected in CHO cells at a dose of 10 uM; conditions: at 10 µM; how it was run: as §1
[3] = biological target: T1, Sulfonylurea receptor 1, Kir6.2 (Homo sapiens); assay: Antiarrhythmic effect in hSUR1/hKir6.2 (pancreatic KATP channel) transfected in CHO cells at a dose of 1 uM; conditions: at 1 µM; how it was run: as §1
[4] = biological target: T1, Sulfonylurea receptor 1, Kir6.2 (Homo sapiens); assay: Antiarrhythmic effect in hSUR1/hKir6.2 (pancreatic KATP channel) transfected in CHO cells at 1 nM
How it was run: (§2)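 CHO cells stably expressing SUR1/Kir6.2, seeded the day before and washed three times with PBS. Loaded with DiBAC4(3) plus diazoxide in PBS for 30 min at 37 °C. Membrane-potential fluorescence read with 488 nm excitation; compound added at 4 min, then readings every 20 s for 20 min. Mean of at least four experiments.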

[5] = biological target: T1, Sulfonylurea receptor 1, Kir6.2 (Homo sapiens); assay: Antiarrhythmic effect in hSUR1/hKir6.2 (pancreatic KATP channel) transfected in CHO cells at 3 nM; how it was run: as §2

Structure (SMILES) | inhibition [1] [%] | inhibition [2] [%] | inhibition [3] [%] | inhibition [4] [%] | inhibition [5] [%]
CN/C(S)=N/S(=O)(=O)c1cc(CCNC(=O)c2cc(Cl)ccc2OC)ccc1OC(F)(F)F | 0.8 | 64.9 | 6 |  | 
CN/C(S)=N/S(=O)(=O)c1cc(CCNC(=O)c2cc(Cl)ccc2OC)ccc1-c1ccccc1 | 9.4 | 67.7 | 33 |  | 
CN/C(S)=N/S(=O)(=O)c1cc(CCNC(=O)c2cc(Cl)ccc2OC)ccc1I | 1.7 | 89.2 | 19.2 |  | 
CN/C(S)=N/S(=O)(=O)c1cc(CCNC(=O)c2cc(Cl)ccc2OC)ccc1C | 1.9 | 74.8 | 21 |  | 
CN/C(S)=N/S(=O)(=O)c1cc(CCNC(=O)c2cc(Cl)ccc2OC)ccc1C(C)C | 12 | 92.4 | 29.3 |  | 
CNC(=S)NS(=O)(=O)c1cc(CCNC(=O)c2cc(Cl)ccc2OC)ccc1OC | 5 | 83.8 | 24.3 |  | 
CN/C(S)=N/S(=O)(=O)c1cc(CCNC(=O)c2cc(Cl)ccc2OC)ccc1[S+](C)[O-] (stereo not given) | 1.9 | 17.6 | 2.4 |  | 
CN/C(S)=N/S(=O)(=O)c1cccc(CCNC(=O)c2cc(Cl)ccc2OC)c1 | -4.1 | 52.7 | 1.9 |  | 
CN/C(S)=N/S(=O)(=O)c1cc(CCNC(=O)c2cc(Cl)ccc2OC)cc(OC)c1OC | -3.8 | -2.34 | -2.12 |  | 
CN/C(S)=N/S(=O)(=O)c1cc2c(cc1OC)OCCC2CNC(=O)c1cc(Cl)ccc1OC (single isomer, unassigned; (+)) | -3.9 | 70.7 | 3.6 |  | 
CN/C(S)=N/S(=O)(=O)c1cc(CCNC(=O)c2cc(Cl)ccc2OC)ccc1F | -3.9 | 18.1 | -1.3 |  | 
CN/C(S)=N/S(=O)(=O)c1cc(CCNC(=O)c2cc(Cl)ccc2OC)ccc1-c1ccco1 | -2.6 | 82.7 | 16 |  | 
CNC(=O)NS(=O)(=O)c1cc(CCNC(=O)c2cc(Cl)ccc2OC)c(OC)cc1OC | -0.6 | 13.5 | 2.8 |  | 
COc1ccc(Cl)cc1C(=O)NCCc1ccc(OC)c(S(=O)(=O)NC(=O)NC2CCCCC2)c1 | 65.5 | 81.7 | 92.8 |  | 
CN/C(S)=N/S(=O)(=O)c1cc(CCNC(=O)c2cc(Cl)ccc2OC)ccc1OC(C)C | -4.7 | 81.1 | 27.4 |  | 
CNC(=O)NS(=O)(=O)c1cc2c(cc1OC)OCCC2CNC(=O)c1cc(Cl)ccc1OC (single isomer, unassigned; (-)) | 2.5 | 105 | 14.2 |  | 
C=CCOc1ccc(CCNC(=O)c2cc(Cl)ccc2OC)cc1S(=O)(=O)/N=C(\S)NC | 1.7 | 94 | 31.8 |  | 
COc1ccc(Cl)cc1C(=O)NCCc1ccc(OC)c(S(=O)(=O)/N=C(/N)S)c1 | 1.6 | 64.7 | 11.2 |  | 
CN/C(S)=N/S(=O)(=O)c1cc(CCNC(=O)c2cc(Cl)ccc2OC)ccc1Cl | 2.3 | 40.1 | 2.8 |  | 
CCc1ccc(CCNC(=O)c2cc(Cl)ccc2OC)cc1S(=O)(=O)/N=C(\S)NC | 1.3 | 92.9 | 20.5 |  | 
COc1ccc(Cl)cc1C(=O)NCCc1ccc(S(=O)(=O)NC(=O)NC2CCCCC2)cc1 |  |  |  | 24 | 73.3

Structure (SMILES) | inhibition [1] [%] | inhibition [2] [%] | inhibition [3] [%] | inhibition [4] [%] | inhibition [5] [%]
CNC(=O)NS(=O)(=O)c1ccc(CCNC(=O)c2cc(Cl)ccc2OC)cc1 | -0.7 | 86.3 | 62.8 |  | 
CN/C(S)=N/S(=O)(=O)c1cc(CCNC(=O)c2cc(Cl)ccc2OC)ccc1SC | -2.1 | 81.4 | 15.2 |  | 
CCCOc1ccc(CCNC(=O)c2cc(Cl)ccc2OC)cc1S(=O)(=O)/N=C(\S)NC | 4.2 | 103 | 63.6 |  | 
CN/C(S)=N/S(=O)(=O)c1cc(CCNC(=O)c2cc(Cl)ccc2OC)c(OC)c(C)c1OC | -2 | 47.8 | 6.7 |  | 
CN/C(S)=N/S(=O)(=O)c1cc(CCNC(=O)c2cc(Cl)ccc2OC)ccc1Br | 3.3 | 67.7 | 2.2 |  | 
CN/C(S)=N/S(=O)(=O)c1cc(CCNC(=O)c2cc(Cl)ccc2OC)c(C)c(C)c1OC | 0.8 | 64.9 | 6.1 |  | 
CN/C(S)=N/S(=O)(=O)c1cc(CCNC(=O)c2cc(Cl)ccc2OC)ccc1S(C)(=O)=O | 1.8 | 16.4 | 1.1 |  | 
CNC(=O)NS(=O)(=O)c1cc2c(cc1OC)OCCC2CNC(=O)c1cc(Cl)ccc1OC (single isomer, unassigned; (+)) | 2 | 0.3 | 1 |  | 
CN/C(S)=N/S(=O)(=O)c1cc(CCNC(=O)c2cc(Cl)ccc2OC)ccc1-c1ccccn1 | 6.6 | 91.4 | 24.4 |  | 
CCOc1ccc(CCNC(=O)c2cc(Cl)ccc2OC)cc1S(=O)(=O)/N=C(\S)NC | -2.7 | 75.4 | 16.3 |  | 
CN/C(S)=N/S(=O)(=O)c1cc2c(cc1OC)OCCC2CNC(=O)c1cc(Cl)ccc1OC (single isomer, unassigned; (-)) | 6.8 | 75.7 | 63 |  | 
CN/C(S)=N/S(=O)(=O)c1cc(CCNC(=O)c2cc(Cl)ccc2OC)ccc1N1CCOCC1 | -1.6 | 89.1 | 26.7 |  | 
COc1ccc(Cl)cc1C(=O)NCCc1ccc(OC)c(S(=O)(=O)NC(=O)N(C)C)c1 | -3.6 | 25 | -3.2 |  | 
CCCc1ccc(CCNC(=O)c2cc(Cl)ccc2OC)cc1S(=O)(=O)/N=C(\S)NC | 2.3 | 97.1 | 41.5 |  | 
CN/C(S)=N/S(=O)(=O)c1cc(CCNC(=O)c2cc(Cl)ccc2OC)c(OC)cc1OC | -1 | 30.5 | 0.7 |  | 
CNC(=O)NS(=O)(=O)c1cc(CCNC(=O)c2cc(Cl)ccc2OC)ccc1OC | -2.8 | 43.9 | -1.3 |  | 
CN/C(S)=N/S(=O)(=O)c1cc(CCNC(=O)c2cc(Cl)ccc2OC)ccc1OCCOC | 12.5 | 49.5 | 26.2 |  | 
CN/C(S)=N/S(=O)(=O)c1cc(CCNC(=O)c2cc(Cl)ccc2OC)ccc1OCCOCCOC | 1 | 96.4 | 45.5 |  | 
CN/C(S)=N/S(=O)(=O)c1cc(CCNC(=O)c2cc(Cl)ccc2OC)ccc1-c1cccnc1 | 4.4 | 62.3 | 10.2 |  | 
C#Cc1ccc(CCNC(=O)c2cc(Cl)ccc2OC)cc1S(=O)(=O)/N=C(\S)NC | 3.3 | 27.6 | 3.4 |  | 
COc1ccc(Cl)cc1C(=O)NCCc1ccc(OC)c(S(=O)(=O)/N=C(\S)NC2CCCCC2)c1 | 20.5 | 122 | 87.6 |  | 
